Measurements reported in ChEMBL document CHEMBL1154106, “Inhibitory effects of 5-benzylidene barbiturate derivatives on mushroom tyrosinase and their antibacterial activities” (Eur J Med Chem, 2009).
≈ marks a conversion by molar mass, not a printed value. Calls of active or inactive are those of the source. The rule behind the calls is not given here.

How the values were obtained:
[1] = target: T1, Tyrosinase (Agaricus bisporus, UniProt O42713); assay: Inhibition of mushroom tyrosinase
T1 sequence (O42713 whole entry): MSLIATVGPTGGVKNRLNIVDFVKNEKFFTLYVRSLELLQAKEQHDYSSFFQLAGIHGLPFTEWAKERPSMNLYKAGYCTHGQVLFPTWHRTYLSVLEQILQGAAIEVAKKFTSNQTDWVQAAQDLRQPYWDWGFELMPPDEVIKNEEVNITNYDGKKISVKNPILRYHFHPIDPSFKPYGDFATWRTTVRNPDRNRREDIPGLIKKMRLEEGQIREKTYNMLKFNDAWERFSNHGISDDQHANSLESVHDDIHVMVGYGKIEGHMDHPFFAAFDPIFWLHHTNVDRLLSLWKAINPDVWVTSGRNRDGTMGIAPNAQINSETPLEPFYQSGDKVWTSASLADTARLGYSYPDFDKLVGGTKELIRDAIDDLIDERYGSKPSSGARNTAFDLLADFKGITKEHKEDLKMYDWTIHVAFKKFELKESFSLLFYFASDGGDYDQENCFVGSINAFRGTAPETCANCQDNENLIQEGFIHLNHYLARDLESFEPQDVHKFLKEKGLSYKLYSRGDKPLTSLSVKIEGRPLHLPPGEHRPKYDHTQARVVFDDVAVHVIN
Method in brief: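 Mushroom tyrosinase diphenolase assay: 1 mL reaction with 0.5 mM L-DOPA in 50 mM sodium phosphate buffer, pH 6.8, enzyme final 0.5 mg/mL, 25 °C. Compounds dissolved in DMSO (2.0% final); DMSO-only controls run. Dopachrome formation followed at 475 nm for 1 min. IC50 interpolated from dose–response curves; means of three experiments.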

[2] = tested on: Staphylococcus; assay: Antibacterial activity against Staphylococcus albus at 1 mg/ml after 24 hrs by agar dilution method; format: functional, organism-based
[3] = tested on: Staphylococcus aureus; assay: Antibacterial activity against Staphylococcus aureus after 24 hrs by agar dilution method; format: functional
Method in brief: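 MIC by agar dilution on Mueller–Hinton agar containing twofold serial dilutions from a 1 mg/mL DMSO stock. Final levels 50, 25, 12.5, 6.25, 3.1, 1.5, 0.8, 0.4 and 0.2. Inoculum was 16–18 h cultures at 0.5 McFarland; plates incubated 37 °C for 24 h. MIC is the lowest concentration preventing visible growth; levofloxacin was the reference.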

[4] = tested on: Staphylococcus epidermidis; assay: Antibacterial activity against Staphylococcus epidermidis at 1 mg/ml after 24 hrs by agar dilution method; format: functional, organism-based
Method in brief: (§1)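 Agar well diffusion: overnight (16–18 h, 37 °C) cultures set to 0.5 McFarland and mixed into Mueller–Hinton agar. Compound stock 1 mg/mL in DMSO loaded into 6 mm wells, with DMSO as control and levofloxacin as reference. Plates incubated 37 °C for 24 h. Read-out is the diameter of the growth-inhibition zone around each well.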

[5] = target: T2, Tyrosinase (Agaricus bisporus) (UniProt O42713); assay: Inhibition of mushroom tyrosinase at 200 uM
T2 sequence (whole entry): T1 sequence (O42713 whole entry)
Method in brief: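 Single-concentration check in the mushroom tyrosinase diphenolase assay. Conditions: 0.5 mM L-DOPA, 50 mM phosphate buffer pH 6.8, enzyme 0.5 mg/mL, 25 °C, 2.0% DMSO final with DMSO controls. Activity read as dopachrome absorbance at 475 nm over 1 min.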

[6] = tested on: Bacillus cereus; assay: Antibacterial activity against Bacillus cereus at 1 mg/ml after 24 hrs by agar dilution method; format: functional, organism-based
[7] = tested on: Pseudomonas aeruginosa; assay: Antibacterial activity against Pseudomonas aeruginosa at 1 mg/ml after 24 hrs by agar dilution method; format: functional, organism-based; method in brief: as §1
[8] = tested on: Escherichia coli; assay: Antibacterial activity against Escherichia coli at 1 mg/ml after 24 hrs by agar dilution method; format: functional, organism-based

`COCCCCOc1ccc(C=C2C(=O)NC(=O)NC2=O)cc1` was tested, and the IC50 [1] was over 200 µM, the Activity [2] was “inactive” and the MIC [3] was over 25 µg/mL. The Activity [4] was “inactive”, the inhibition [5] was 12.2% and the Activity [6] was “inactive”. For the same molecule, the Activity [7] was “inactive” and the Activity [8] was “inactive”.
`COCCCCOc1ccc(CC2C(=O)NC(=S)NC2=O)cc1` was tested, and the IC50 [1] was over 200 µM, the Activity [2] was “inactive” and the MIC [3] was over 12.5 µg/mL. For the same molecule, the Activity [4] was “inactive”, the inhibition [5] was 9.85% and the Activity [6] was “inactive”. For the same molecule, the Activity [7] was “inactive” and the Activity [8] was “inactive”.
With `O=C1NC(=S)NC(=O)C1=Cc1ccc(OCCO)cc1` the IC50 [1] was over 200 µM, the Activity [2] was “inactive” and the MIC [3] was over 25 µg/mL. For the same molecule, the Activity [4] was “inactive”, the inhibition [5] was 16.5% and the Activity [6] was “inactive”. For the same molecule, the Activity [7] was “inactive” and the Activity [8] was “inactive”.
In the case of `O=C1NC(=O)C(=Cc2ccc(O)cc2)C(=O)N1`, the IC50 [1] is reported as 14 µM, the Activity [2] is reported as “inactive” and the MIC [3] is reported as over 25 µg/mL. The Activity [4] was “inactive”, the inhibition [5] was 100% and the Activity [6] was “inactive”. For the same molecule, the Activity [7] was “inactive” and the Activity [8] was “inactive”.
In the case of `O=C1NC(=O)C(Cc2ccc(OCCO)cc2)C(=O)N1`, the IC50 [1] is reported as over 200 µM, the Activity [2] is reported as “inactive” and the MIC [3] is reported as over 12.5 µg/mL. The Activity [4] was “inactive”, the inhibition [5] was 5.27% and the Activity [6] was “inactive”. The Activity [7] was “inactive” and the Activity [8] was “inactive”.
Molecule `C[C@H]1COc2c(N3CCN(C)CC3)c(F)cc3c(=O)c(C(=O)O)cn1c23.C[C@H]1COc2c(N3CCN(C)CC3)c(F)cc3c(=O)c(C(=O)O)cn1c23.O` [LEVOFLOXACIN] has an MIC [3] of 0.4 µg/mL.
With `COCCCCOc1ccc(C=C2C(=O)NC(=S)NC2=O)cc1` the IC50 [1] was 77.8 µM, the Activity [2] was “inactive” and the MIC [3] was over 25 µg/mL. For the same molecule, the Activity [4] was “inactive”, the inhibition [5] was 100% and the Activity [6] was “inactive”. For the same molecule, the Activity [7] was “inactive” and the Activity [8] was “inactive”.
With `COCCOc1ccc(CC2C(=O)NC(=S)NC2=O)cc1` the IC50 [1] was 113 µM, the Activity [2] was “inactive” and the MIC [3] was over 12.5 µg/mL. The Activity [4] was “inactive”, the inhibition [5] was 100% and the Activity [6] was “inactive”. The Activity [7] was “inactive” and the Activity [8] was “inactive”.
Work on `O=Cc1ccc(O)cc1` [4-HYDROXYBENZALDEHYDE] yielded an IC50 [1] of 1220 µM and an inhibition [5] of 16.4%.
For `CCCCOCCOc1ccc(C=C2C(=O)NC(=O)NC2=O)cc1`, the IC50 [1] was 45.4 µM, the Activity [2] was “inactive” and the MIC [3] was over 25 µg/mL. The Activity [4] was “inactive”, the inhibition [5] was 100% and the Activity [6] was “inactive”. For the same molecule, the Activity [7] was “inactive” and the Activity [8] was “inactive”.
For `O=C1NC(=S)NC(=O)C1Cc1ccc(O)cc1`, the IC50 [1] was 70 µM, the Activity [2] was “inactive” and the MIC [3] was over 25 µg/mL. The Activity [4] was “inactive”, the inhibition [5] was 100% and the Activity [6] was “inactive”. For the same molecule, the Activity [7] was “inactive” and the Activity [8] was “inactive”.
In the case of `CCCCOCCOc1ccc(C=C2C(=O)NC(=S)NC2=O)cc1`, the IC50 [1] is reported as 107 µM, the Activity [2] is reported as “inactive” and the MIC [3] is reported as 3.1 µg/mL (≈ 8.9 µM). The Activity [4] was “inactive”, the inhibition [5] was 85.9% and the Activity [6] was “inactive”. For the same molecule, the Activity [7] was “inactive” and the Activity [8] was “inactive”.
In the case of `COc1ccc(/C=C/C(=O)O)cc1`, the inhibition [5] is reported as 46.6%.
With `CCCCOCCOc1ccc(CC2C(=O)NC(=O)NC2=O)cc1` the IC50 [1] was over 200 µM, the Activity [2] was “inactive” and the MIC [3] was over 12.5 µg/mL. For the same molecule, the Activity [4] was “inactive”, the inhibition [5] was “inactive” and the Activity [6] was “inactive”. The Activity [7] was “inactive” and the Activity [8] was “inactive”.
With `O=C1CC(=O)NC(=S)N1` [THIOBARBITURIC] the IC50 [1] was over 200 µM and the inhibition [5] was 8.21%.
